Assay results of several laboratories.
Lines come from different studies, so protocols differ.
sapA: sapA (Haemophilus influenzae, UniProt Q4QL73)
USP28: Ubiquitin carboxyl-terminal hydrolase 28 (USP28, Homo sapiens, UniProt Q96RU2)

For `CNC(=O)c1ccc(-c2cnn3ccc(C(=O)N(C)c4ccc(Cl)c(C(=O)OC)c4)cc23)cc1`, the IC50 was > 30 µM (TGF-beta receptor type-1 (TGFBR1, Homo sapiens, UniProt P36897); enzyme activity; inhibitor).
For `C[C@@H](O)[C@H](NC(=O)CNC(=O)[C@H](Cc1ccc(O)cc1)NC(=O)[C@H](CCCNC(=N)N)NC(=O)[C@@H](N)CO)C(=O)O`, the Kd was 31 nM (sapA; binding).
With `COC(=O)c1cc(N(C)C(=O)c2ccn3ncc(-c4ccc(C(=O)O)cc4)c3c2)ccc1Cl` the IC50 was > 30 µM (Hepatocyte growth factor receptor (MET, Homo sapiens, UniProt P08581); enzyme activity; inhibitor).
The IC50 of `CCC(C(=O)Nc1cc(NC2CCNC2)ccc1C)n1cc(Br)cc2nc(SCc3ccc(F)cc3)nc1-2` (stereo not drawn) is reported as > 100 µM (USP28; enzyme activity; inhibitor).
The Kd of `NCCCC[C@H](NC(=O)[C@@H]1CCCN1)C(=O)N[C@@H](CO)C(=O)N[C@@H](CCC(=O)O)C(=O)N[C@@H](CCC(N)=O)C(=O)O` is reported as 28 nM (sapA; binding).
`CCC(C(=O)Nc1cc(NC2COC2)ccc1C)n1cc(Br)cc2nc(SCc3ccc(F)cc3)nc1-2` (stereo not drawn) has an IC50 of > 100 µM (USP28; enzyme activity; inhibitor).
`CC[C@H](C)[C@H](NC(C)=O)C(=O)N[C@@H](CCC(=O)O)C(=O)N[C@H](C(=O)N[C@H](C=O)CC(=O)O)[C@@H](C)O` gave an IC50 of 0.011 µM (Caspase-1 (CASP1, Homo sapiens, UniProt P29466); enzyme activity; inhibitor).
With `C[C@@H](O)[C@H](NC(=O)CNC(=O)[C@H](Cc1ccc(O)cc1)NC(=O)[C@H](CO)NC(=O)[C@@H](N)CCCNC(=N)N)C(=O)O` the Kd was 139 nM (sapA; binding).
`CCC(C(=O)Nc1cc(NC2CCNCC2)ccc1C)n1cc(Cl)cc2nc(SCc3ccc(F)cc3)nc1-2` (stereo not drawn) has an IC50 of > 100 µM (Ubiquitin carboxyl-terminal hydrolase 7 (USP7, Homo sapiens, UniProt Q93009); enzyme activity; inhibitor).
